ChEMBL document CHEMBL3763097, “Synthesis and biological evaluation of 5,10-dihydro-11H-dibenzo[b,e][1,4]diazepin-11-one structural derivatives as anti-cancer and apoptosis inducing agents” (Eur J Med Chem, 2016)
Calls of active or inactive are those of the source. The rule behind the calls is not given here.

Legend:
[1] = test system: A549; assay: Induction of apoptosis in human A549 cells assessed as condensation of nuclei at 0.5 to 2 uM after 48 hrs by Hoechst […] staining based fluorescence microscopy; format: functional, cell-based
Summary of the method: (§1)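 Cells at 25×10^4 per well were allowed to adhere 24 h, then treated with 0.5, 1 and 2 µM compound for 48 h at 37 °C. After a PBS wash they were stained with Hoechst […] (5 µg/mL) for 30 min at room temperature and washed twice. Nuclear morphology was viewed by fluorescence microscopy (ex 350/em 460 nm).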

[2] = test system: MDA-MB-231; assay: Induction of apoptosis in human MDA-MB-231 cells assessed as condensation of nuclei at 0.5 to 2 uM after 48 hrs by Hoechst […] staining based fluorescence microscopy; format: functional, cell-based; summary of the method: as §1
[3] = test system: MDA-MB-231; assay: Disruption of mitochondrial membrane potential in human MDA-MB-231 cells at 0.5 to 2 uM after 48 hrs by Rhodamine-123 staining based spectrofluorometry; format: functional
Summary of the method: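 Cells were seeded at 5×10^5 cells/mL overnight and treated with 0.5, 1 and 2 µM compound; the methods say 24 h and the results text says 48 h. Trypsinised cells were washed and stained with rhodamine-123 (2 µM in PBS) for 30 min at room temperature in the dark, washed and read by spectrofluorometer. Data are mean ± SD of three independent experiments.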

[4] = test system: A549; assay: Induction of apoptosis in human A549 cells assessed as viable cells at 0.5 uM after 24 hrs by Annexin V-FITC/PI dual staining based flow cytometry (reference value: 85%); format: functional; settings: A549, 24 h, read-out: Activity
[5] = test system: A549; assay: Induction of apoptosis in human A549 cells assessed as late apoptotic cells at 1 uM after 24 hrs by Annexin V-FITC/PI dual staining based flow cytometry (reference value: 4.5%); format: functional
[6] = test system: A549; assay: Induction of apoptosis in human A549 cells assessed as necrotic cells at 1 uM after 24 hrs by Annexin V-FITC/PI dual staining based flow cytometry (reference value: 5.2%); format: functional
[7] = test system: MDA-MB-231; assay: Induction of apoptosis in human MDA-MB-231 cells assessed as necrotic cells at 0.5 uM after 24 hrs by Annexin V-FITC/PI dual staining based flow cytometry (reference value: 1.9%); format: functional
[8] = test system: MDA-MB-231; assay: Induction of apoptosis in human MDA-MB-231 cells assessed as viable cells at 1 uM after 24 hrs by Annexin V-FITC/PI dual staining based flow cytometry (reference value: 91%); format: functional; settings: MDA-MB-231, 24 h, read-out: Activity
[9] = test system: MDA-MB-231; assay: Induction of apoptosis in human MDA-MB-231 cells assessed as necrotic cells at 1 uM after 24 hrs by Annexin V-FITC/PI dual staining based flow cytometry (reference value: 1.9%); format: functional
[10] = test system: A549; assay: Induction of apoptosis in human A549 cells after 24 hrs by Annexin V-FITC/PI dual staining based flow cytometry; format: functional, cell-based
[11] = test system: MDA-MB-231; assay: Induction of apoptosis in human MDA-MB-231 cells after 24 hrs by Annexin V-FITC/PI dual staining based flow cytometry; format: functional, cell-based
[12] = test system: A549; assay: Cell cycle arrest in human A549 cells assessed as accumulation at G2/M phase after 24 to 48 hrs by propidium iodide staining based flow cytometry; format: functional
Summary of the method: (§2)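 Cells were seeded at 1×10^6 per well and treated 24 h later with 0.5, 1 or 2 µM compound; DMSO-treated cells served as control. Methods give harvest at 48 h (floating plus trypsinised cells); the figure legend says 24 h. Cells were fixed in 70% ethanol for 30 min at 4 °C and stained with PI, Triton X-100 and RNase A for 15 min in the dark. 10000 events were counted by flow cytometry.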

[13] = Cytotoxicity against human U87MG cells assessed as growth inhibition after 72 hrs by MTT assay; format: functional, cell-based, U-87MG ATCC; settings: U-87 MG
Summary of the method: (§3)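 Cells in RPMI 1640 (PC-3, A549, MDA-MB-231) or DMEM (U87MG, MCF-7) with 10% FBS, passages 4-10, were seeded at 3000-5000 per well and left 24 h. Compounds in DMSO/medium were added for 72 h; DMSO served as control. MTT (5 mg/mL) was added for 4 h and formazan dissolved in DMSO. Absorbance was read at 570 nm minus 630 nm. % inhibition was taken versus DMSO, with IC50 by probit; mean ± SD of three experiments in triplicate.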

[14] = test system: MCF7; assay: Cytotoxicity against human MCF7 cells assessed as growth inhibition after 72 hrs by MTT assay; format: functional, cell-based; settings: MCF7, 72 h; summary of the method: as §3
[15] = test system: MDA-MB-231; assay: Cytotoxicity against human MDA-MB-231 cells assessed as growth inhibition after 72 hrs by MTT assay; format: functional, cell-based; settings: MDA-MB-231, 72 h; summary of the method: as §3
[16] = test system: A549; assay: Cytotoxicity against human A549 cells assessed as inhibition of colony formation after 24 hrs by methylene blue staining-based assay; format: functional, cell-based
Summary of the method: (§4)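 Clonogenic assay. Cells were plated at 500 per well and allowed to adhere 24 h. Compound was added at 0.1, 1 and 10 µM for 24 h, then medium was replaced and cells grown a further 14 days. Colonies were fixed with 4% paraformaldehyde, stained with 0.5% methylene blue in PBS for 30 min, rinsed and photographed.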

[17] = test system: MDA-MB-231; assay: Cytotoxicity against human MDA-MB-231 cells assessed as inhibition of colony formation after 24 hrs by methylene blue staining-based assay; format: functional, cell-based; summary of the method: as §4
[18] = test system: A549; assay: Antimigratory activity in human A549 cells at 0.5 to 2 uM measured after 24 to 48 hrs by wound healing assay; format: functional, cell-based
Summary of the method: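 Wound-healing assay. Cells were seeded at 5×10^5 per well and grown 24 h to a confluent monolayer, then scratched once across the middle with a sterile pipette tip and washed twice with PBS. Compound was added at 0.5, 1 and 2 µM. Wound closure was photographed by phase-contrast microscopy at 0, 24 and 48 h in three or more random fields.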

[19] = test system: A549; assay: Cell cycle arrest in human A549 cells assessed as accumulation at G0/G1 phase at 0.5 uM after 24 to 48 hrs by propidium iodide staining based flow cytometry (reference value: 49.1%); format: functional; summary of the method: as §2
[20] = test system: A549; assay: Cell cycle arrest in human A549 cells assessed as accumulation at G0/G1 phase at 1 uM after 24 to 48 hrs by propidium iodide staining based flow cytometry (reference value: 49.1%); format: functional; summary of the method: as §2
[21] = test system: MDA-MB-231; assay: Cell cycle arrest in human MDA-MB-231 cells assessed as accumulation at G0/G1 phase at 0.5 uM after 24 to 48 hrs by propidium iodide staining based flow cytometry (reference value: 74.4%); format: functional; summary of the method: as §2
[22] = test system: MDA-MB-231; assay: Cell cycle arrest in human MDA-MB-231 cells assessed as accumulation at G2/M phase at 0.5 uM after 24 to 48 hrs by propidium iodide staining based flow cytometry (reference value: 20.2%); format: functional; summary of the method: as §2
[23] = test system: MDA-MB-231; assay: Cell cycle arrest in human MDA-MB-231 cells assessed as accumulation at G0/G1 phase at 1 uM after 24 to 48 hrs by propidium iodide staining based flow cytometry (reference value: 74.4%); format: functional; summary of the method: as §2
[24] = test system: A549 (human); assay: Induction of apoptosis in human A549 cells assessed as late apoptotic cells at 2 uM after 24 hrs by Annexin V-FITC/PI dual staining based flow cytometry (reference value: 6.2%)
[25] = test system: MDA-MB-231 (human); assay: Induction of apoptosis in human MDA-MB-231 cells assessed as early apoptotic cells at 2 uM after 24 hrs by Annexin V-FITC/PI dual staining based flow cytometry (reference value: 5.3%)

With O=C1c2ccccc2Nc2ccccc2N1Cc1cn(Cc2ccccc2)nn1 the Activity [1] was “Active”, the Activity [2] was “Active” and the Activity [3] was 20%. For the same molecule, the viability at 0.5 µM [4] was 75%, the Activity [5] was 10.7% and the Activity [6] was 1.9%. The Activity [7] was 2.5%, the viability at 1 µM [8] was 73% and the Activity [9] was 1.4%. The Activity [10] was “Dose-dependent effect”, the Activity [11] was “Dose-dependent effect” and the Activity [12] was “Dose-dependent effect”. It also gave an IC50 [13] of 6.97 µM, an IC50 [14] of 7.29 µM and an IC50 [15] of 0.73 µM. For the same molecule, the inhibition [16] was “Dose-dependent effect”, the inhibition [17] was “Dose-dependent effect” and the inhibition [18] was “Dose-dependent effect”. For the same molecule, the Activity [19] was 42.8%, the Activity [20] was 39.8% and the Activity [21] was 73.6%. The Activity [22] was 22.3%, the Activity [23] was 60.1% and the Activity [24] was 15.6%. For the same molecule, the Activity [25] was 15.4%.
